# Test results published in ChEMBL document CHEMBL1123146, “Design, synthesis, and evaluation of omega-iodovinyl- and omega-iodoalkyl-substituted methyl-branched long-chain fatty acids” (J Med Chem, 1985).
# What was measured:
# Rattus norvegicus [1] = assay: Concentration was measured in kidney tissue of unfasted Fischer 344 rats administered intravenously after 60 minute (radiolabeled with [125I]-; assay type: ADME, organism-based; conditions: in vivo, iv, 1 h
# Procedure, shortened: (§1)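 Female Fischer 344 rats, 10-12 weeks old, 170-200 g, with food and water ad libitum. The 125I-fatty acid was taken up in ethanol, added dropwise to stirred 6% BSA at ~40 °C (final ethanol 10%), filtered, and given as 0.5 mL via lateral tail vein under ether anesthesia. Rats were killed by cervical fracture; blood was taken by cardiac puncture. Organs were rinsed, blotted, weighed and gamma-counted against injectate standards to give %ID/g. Five rats per time point.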
# Rattus norvegicus [2] = assay: Concentration was measured in kidney tissue of unfasted Fischer 344 rats administered intravenously after 2 minute (radiolabeled with [125I]-; assay type: ADME, organism-based; conditions: in vivo, iv, 2 min; procedure, shortened: as §1
# Rattus norvegicus [3] = assay: Concentration was measured in liver tissue f unfasted Fischer 344 rats administered intravenously after 10 minute (radiolabeled with [125I]-; assay type: ADME, organism-based; conditions: in vivo, iv, 10 min; procedure, shortened: as §1
# Rattus norvegicus [4] = assay: Concentration was measured in liver tissue of unfasted Fischer 344 rats administered intravenously after 60 minute (radiolabeled with [125I]-; assay type: ADME, organism-based; conditions: in vivo, iv, 1 h; procedure, shortened: as §1
# Rattus norvegicus [5] = assay: Concentration was measured in liver tissue of unfasted Fischer 344 rats administered intravenously after 2 minute (radiolabeled with [125I]-; assay type: ADME, organism-based; conditions: in vivo, iv, 2 min; procedure, shortened: as §1
# Rattus norvegicus [6] = assay: Concentration was measured in liver tissue of unfasted Fischer 344 rats administered intravenously after 5 minute (radiolabeled with [125I]-; assay type: ADME, organism-based; conditions: in vivo, iv, 5 min; procedure, shortened: as §1
# Rattus norvegicus [7] = assay: Concentration was measured in lungs tissue of unfasted Fischer 344 rats administered intravenously after 10 minute (radiolabeled with [125I]-; assay type: ADME, organism-based, Lung; conditions: in vivo, iv, 10 min; procedure, shortened: as §1
# Rattus norvegicus [8] = assay: Concentration was measured in lungs tissue of unfasted Fischer 344 rats administered intravenously after 2 minute (radiolabeled with [125I]-; assay type: ADME, organism-based, Lung; conditions: in vivo, iv, 2 min; procedure, shortened: as §1
# Rattus norvegicus [9] = assay: Concentration was measured in heart tissue of unfasted Fischer 344 rats administered intravenously after 2 minute (radiolabeled with [125I]-; assay type: ADME, organism-based; conditions: in vivo, iv, 2 min; procedure, shortened: as §1
# Rattus norvegicus [10] = assay: Concentration was measured in heart tissue of unfasted Fischer 344 rats administered intravenously after 5 minute (radiolabeled with [125I]-; assay type: ADME, organism-based; conditions: in vivo, iv, 5 min; procedure, shortened: as §1
# Rattus norvegicus [11] = assay: Concentration was measured in heart tissue of unfasted Fischer 344 rats administered intravenously after 60 minute (radiolabeled with [125I]-; assay type: ADME, organism-based; conditions: in vivo, iv, 1 h; procedure, shortened: as §1
# Rattus norvegicus [12] = assay: Concentration was measured in heart tissue of unfasted Fischer 344 rats administered intravenously after 10 min (radiolabeled with [125I]-; assay type: ADME, organism-based; conditions: in vivo, iv; procedure, shortened: as §1
# Rattus norvegicus [13] = assay: Concentration was measured in kidney tissue of unfasted Fischer 344 rats administered intravenously after 10 minute (radiolabeled with [125I]-; assay type: ADME, organism-based; conditions: in vivo, iv, 10 min; procedure, shortened: as §1
# Rattus norvegicus [14] = assay: Concentration was measured in kidney tissue of unfasted Fischer 344 rats administered intravenously after 5 minute (radiolabeled with [125I]-; assay type: ADME, organism-based; conditions: in vivo, iv, 5 min; procedure, shortened: as §1
# Rattus norvegicus [15] = assay: Concentration was measured in lungs tissue of unfasted Fischer 344 rats administered intravenously after 5 minute (radiolabeled with [125I]-; assay type: ADME, organism-based, Lung; conditions: in vivo, iv, 5 min; procedure, shortened: as §1
# Rattus norvegicus [16] = assay: Concentration was measured in blood tissue of unfasted Fischer 344 rats administered intravenously after 10 minute (radiolabeled with [125I]-; assay type: ADME, organism-based; conditions: in vivo, iv, 10 min; procedure, shortened: as §1
# Rattus norvegicus [17] = assay: Concentration was measured in blood tissue of unfasted Fischer 344 rats administered intravenously after 60 minute (radiolabeled with [125I]-; assay type: ADME, organism-based; conditions: in vivo, iv, 1 h; procedure, shortened: as §1
# Rattus norvegicus [18] = assay: Concentration was measured in blood tissue of unfasted Fischer 344 rats administered intravenously after 2 minute (radiolabeled with [125I]-; assay type: ADME, organism-based; conditions: in vivo, iv, 2 min; procedure, shortened: as §1
# Rattus norvegicus [19] = assay: Concentration was measured in blood tissue of unfasted Fischer 344 rats administered intravenously after 5 minute (radiolabeled with [125I]-; assay type: ADME, organism-based; conditions: in vivo, iv, 5 min; procedure, shortened: as §1
# Rattus norvegicus [20] = assay: Concentration was measured in thyroid tissue of unfasted Fischer 344 rats administered intravenously after 10 minute (radiolabeled with [125I]-; assay type: ADME, organism-based, Thyroid gland; conditions: in vivo, iv, 10 min
# Procedure, shortened: (§2)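 Female Fischer 344 rats, five per time point, each given 11 μCi of the ¹²⁵I-labeled fatty acid (~269 mCi/mmol) via a lateral tail vein in 0.5 mL of 6% BSA (10% ethanol) under ether anesthesia. Blood was drawn by cardiac puncture; organs were rinsed, weighed and gamma-counted against injectate standards. Output is % injected dose/g and mean heart/blood ratio.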
# Rattus norvegicus [21] = assay: Concentration was measured in thyroid tissue of unfasted Fischer 344 rats administered intravenously after 2 minute (radiolabeled with [125I]-; assay type: ADME, organism-based, Thyroid gland; conditions: in vivo, iv, 2 min
# Procedure, shortened: (§3)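 Female Fischer 344 rats, 10–12 weeks old (170–200 g), with food and water ad libitum, five per time point. The radioiodinated fatty acid was dissolved in ethanol, added to 6% BSA at ~40 °C (final 10% ethanol), filtered, and injected into a lateral tail vein (0.5 mL) under ether anesthesia. Blood was taken by cardiac puncture; organs were rinsed, blotted, weighed and gamma-counted against injectate standards. Output is % injected dose/g.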
# Rattus norvegicus [22] = assay: Concentration was measured in thyroid tissue of unfasted Fischer 344 rats administered intravenously after 5 minute (radiolabeled with [125I]-; assay type: ADME, organism-based, Thyroid gland; conditions: in vivo, iv, 5 min; procedure, shortened: as §3
# Rattus norvegicus [23] = assay: Concentration was measured in thyroid tissue of unfasted Fischer 344 rats administered intravenously after 60 minute (radiolabeled with [125I]-; assay type: ADME, organism-based, Thyroid gland; conditions: in vivo, iv, 1 h; procedure, shortened: as §3
# Rattus norvegicus [24] = assay: Concentration was measured in lungs tissue of unfasted Fischer 344 rats administered intravenously after 60 minute (radiolabeled with [125I]-; assay type: ADME, organism-based, Lung; conditions: in vivo, iv, 1 h; procedure, shortened: as §1
# Rattus norvegicus [25] = assay: Concentration was measured in mean heart/blood tissue of unfasted Fischer 344 rats administered intravenously after 10 minute (radiolabeled with [125I]-; assay type: ADME, organism-based; conditions: iv, 10 min; procedure, shortened: as §2
# Rattus norvegicus [26] = assay: Concentration was measured in mean heart/blood tissue of unfasted Fischer 344 rats administered intravenously after 2 minute (radiolabeled with [125I]-; assay type: ADME, organism-based; conditions: in vivo, iv, 2 min
# Rattus norvegicus [27] = species: Rattus norvegicus; assay: Specific activity was determined with radioiodinated iodine-125; assay type: functional
# Rattus norvegicus [28] = assay: Concentration was measured in mean heart/blood tissue of fasted Fischer 344 rats administered intravenously after 5 minute (radiolabeled with [125I]-; conditions: in vivo, iv, 5 min
# Rattus norvegicus [29] = assay: Concentration was measured in mean heart/blood tissue of fasted Fischer 344 rats administered intravenously after 60 minute (radiolabeled with [125I]-; conditions: in vivo, iv, 1 h
smiles,measurement,setting,value
CC(CCCCCCCCCCCCCCI)CC(=O)O (centres undefined),Distribution,Rattus norvegicus [1],0.59%
same,Distribution,Rattus norvegicus [2],1.35%
same,Distribution,Rattus norvegicus [3],2.54%
same,Distribution,Rattus norvegicus [4],0.95%
same,Distribution,Rattus norvegicus [5],3.93%
same,Distribution,Rattus norvegicus [6],2.5%
same,Distribution,Rattus norvegicus [7],1.16%
same,Distribution,Rattus norvegicus [8],1.75%
same,Distribution,Rattus norvegicus [9],2.68%
same,Distribution,Rattus norvegicus [10],1.93%
same,Distribution,Rattus norvegicus [11],0.95%
same,Distribution,Rattus norvegicus [12],1.77%
same,Distribution,Rattus norvegicus [13],0.96%
same,Distribution,Rattus norvegicus [14],1.06%
same,Distribution,Rattus norvegicus [15],1.03%
same,Distribution,Rattus norvegicus [16],1.31%
same,Distribution,Rattus norvegicus [17],0.72%
same,Distribution,Rattus norvegicus [18],2.47%
same,Distribution,Rattus norvegicus [19],1.43%
same,Distribution,Rattus norvegicus [20],43.3%
same,Distribution,Rattus norvegicus [21],22.5%
same,Distribution,Rattus norvegicus [22],30.2%
same,Distribution,Rattus norvegicus [23],217%
same,Distribution,Rattus norvegicus [24],0.68%
same,Distribution,Rattus norvegicus [25],1.35%
same,Distribution,Rattus norvegicus [26],1.09%
same,Specific activity,Rattus norvegicus [27],0.269 Ci mM-1
same,Distribution,Rattus norvegicus [28],1.35%
same,Distribution,Rattus norvegicus [29],1.32%
